Assays:
[1] = molecular target: T1, Gastric triacylglycerol lipase (Canis lupus familiaris) (UniProt P80035); experiment: Inhibition of recombinant dog gastric lipase assessed as residual activity at 4.1 mg/ml under gastric phase at pH 5.5 using liquid test meal measured up to 30 mins relative to control; conditions: time min <=30
T1 sequence (whole entry): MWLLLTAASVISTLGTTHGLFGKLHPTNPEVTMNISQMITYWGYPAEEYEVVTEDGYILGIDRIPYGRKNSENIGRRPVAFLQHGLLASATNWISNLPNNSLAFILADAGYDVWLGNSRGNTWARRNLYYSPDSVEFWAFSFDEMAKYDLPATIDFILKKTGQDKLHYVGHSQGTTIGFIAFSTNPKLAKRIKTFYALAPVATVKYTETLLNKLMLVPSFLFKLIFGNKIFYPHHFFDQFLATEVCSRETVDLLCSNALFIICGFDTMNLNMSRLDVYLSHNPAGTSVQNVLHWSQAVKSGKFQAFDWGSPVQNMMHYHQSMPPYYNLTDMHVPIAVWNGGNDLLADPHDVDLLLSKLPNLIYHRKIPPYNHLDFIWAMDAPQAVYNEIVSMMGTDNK
Outline: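 Gastric phase: 15 mL liquid or solid test meal (506 mg TAG) premixed with 734 µL of 4.1 mg/mL DMSO stock (2.94 mg, 7.262 µmol), then DGL to 17 µg/mL final, pH 5.5, 37 °C, stirred. Samples at 1, 15, 29 min; residual DGL activity by pH-stat; lipolysis level from TLC-FID of lipid extracts. DMSO-only controls; n = 3.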

[2] = molecular target: T1, Gastric triacylglycerol lipase (Canis lupus familiaris); experiment: Inhibition of recombinant dog gastric lipase preincubated for 30 mins at 25 degreeC
[3] = molecular target: T2, Pancreatic lipase-related protein 2 (Cavia porcellus) (UniProt P81139); experiment: Inhibition of recombinant guinea pig PL-RP2 expressed in Aspergillus oryzae preincubated for 30 mins at 25 degreeC
T2 sequence (whole entry): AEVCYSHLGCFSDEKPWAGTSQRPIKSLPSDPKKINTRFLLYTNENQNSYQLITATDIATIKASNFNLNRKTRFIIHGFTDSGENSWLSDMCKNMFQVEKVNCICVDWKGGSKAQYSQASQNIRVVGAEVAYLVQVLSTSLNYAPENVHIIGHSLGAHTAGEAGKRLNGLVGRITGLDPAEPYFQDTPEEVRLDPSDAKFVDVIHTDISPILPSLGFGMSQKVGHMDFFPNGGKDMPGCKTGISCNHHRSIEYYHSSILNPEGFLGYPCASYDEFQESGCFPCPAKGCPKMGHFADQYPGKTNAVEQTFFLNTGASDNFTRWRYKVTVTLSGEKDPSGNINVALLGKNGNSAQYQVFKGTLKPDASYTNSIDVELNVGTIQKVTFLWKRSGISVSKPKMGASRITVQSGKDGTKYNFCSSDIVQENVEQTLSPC

[4] = molecular target: T1, Gastric triacylglycerol lipase (Canis lupus familiaris); experiment: Inhibition of recombinant dog gastric lipase at 4:1 molar excess compound concentration preincubated for 30 mins at 25 degreeC relative to control
[5] = molecular target: T3, Pancreatic triacylglycerol lipase (Sus scrofa) (UniProt P00591); experiment: Inhibition of porcine pancreatic lipase assessed as residual activity at 4.1 mg/ml under duodenal phase at pH 6.5 using liquid test meal measured after 30 to 90 mins relative to control; conditions: time 30-90 min
T3 sequence (whole entry): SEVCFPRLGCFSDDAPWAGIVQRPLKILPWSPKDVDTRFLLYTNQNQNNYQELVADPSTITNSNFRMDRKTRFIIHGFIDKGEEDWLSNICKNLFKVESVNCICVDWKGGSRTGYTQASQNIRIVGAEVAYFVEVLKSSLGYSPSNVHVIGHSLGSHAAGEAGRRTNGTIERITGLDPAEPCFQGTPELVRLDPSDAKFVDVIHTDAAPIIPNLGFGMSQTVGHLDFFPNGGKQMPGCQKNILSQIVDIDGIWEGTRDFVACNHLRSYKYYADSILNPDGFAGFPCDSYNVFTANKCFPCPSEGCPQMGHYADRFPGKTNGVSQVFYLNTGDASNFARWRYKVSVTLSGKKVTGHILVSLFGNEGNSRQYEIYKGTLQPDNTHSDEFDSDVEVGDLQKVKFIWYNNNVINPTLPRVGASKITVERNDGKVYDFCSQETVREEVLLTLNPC

[6] = molecular target: T3, Pancreatic triacylglycerol lipase (Sus scrofa); experiment: Inhibition of porcine pancreatic lipase assessed as residual activity at 4.1 mg/ml under duodenal phase at pH 6.5 using solid test meal measured after 30 to 90 mins relative to control; conditions: time 30-90 min
[7] = molecular target: T3, Pancreatic triacylglycerol lipase (Sus scrofa); experiment: Inhibition of porcine pancreatic lipase assessed as lipolysis level at 4.1 mg/ml under duodenal phase at pH 6.5 using solid test meal measured at 90 mins (reference value: 45.4 +/- 1.4 %); set-up: scale not given: the % may be the effect or the level left
[8] = molecular target: T3, Pancreatic triacylglycerol lipase (Sus scrofa); experiment: Inhibition of porcine pancreatic lipase at 4.1 mg/ml under duodenal phase at pH 6.5 using solid test meal measured after 30 to 90 mins relative to control; conditions: time 30-90 min
[9] = molecular target: T3, Pancreatic triacylglycerol lipase (Sus scrofa); conditions: dose 4.9 mg/ml, time 30-90 min

O=c1oc(OCCOCc2ccccc2)nn1-c1cccc(Oc2ccccc2)c1
Activity [1]: 0%
XI50 [2]: 0.5 molar excess
XI50 [3]: 0.64 molar excess
inhibition [4]: 87.6%
Activity [5]: 94.4%
Activity [6]: 94.9%
Activity [7]: 33.7%
inhibition [8]: 5.1%

CCCCCCCCCCC[C@@H](C[C@@H]1OC(=O)[C@H]1CCCCCC)OC(=O)[C@@H](CC(C)C)NC=O
inhibition [9]: 100%
